Assay results from different studies.
Protocols differ between the studies behind these lines.
Cell line: U-251
Observed: cell growth or viability

With O=C1Nc2ccccc2C1=NNc1nnc2n1N=C(c1ccccc1)CS2 the inhibition was 50% (SRB; 10 µM).
With Cc1cc(NC(=O)c2cccc3cc(-c4cccc5[nH]nc(N)c45)ccc23)ccc1F the IC50 was greater than 20 µM (CCK-8; 72 h).
COc1ccc(-c2ccc(-c3ccc(C(=N)N)nc3)s2)cc1 gave a GI50 of 1810 nM (SRB).
With CC(=O)O[C@H]1C(=O)[C@@]2(C)[C@H]([C@H](OC(=O)c3ccccc3)[C@]3(O)C[C@H](OC(=O)[C@H](O)[C@@H](NC(=O)c4ccccc4)c4ccccc4)C(C)=C1C3(C)C)[C@]1(OC(C)=O)CO[C@@H]1C[C@@H]2O the IC50 was 0.5 µg/mL.
The GI50 of COc1cc(-c2ccc(-c3ccc(C(=N)N)nc3)s2)cc(OC)c1OC is reported as 1740 nM (SRB).
With COc1ccc(C(=O)/C=C/c2cccnc2)cc1S(N)(=O)=O the inhibition was 89% (SRB; 10 µM).
COc1cccc(Oc2ccccc2NC(=O)CNC(=O)c2cccc3ccccc23)c1 has a GI50 of 240 nM (SRB; 48 h).
For COc1ccc(C(=O)/C=C/c2cccc(Br)c2)cc1S(N)(=O)=O, the inhibition was 198% (SRB; 10 µM).
The IC50 of COc1nc(OCc2cccc(-c3ccccc3)c2C)ccc1CNCCNC(C)=O is reported as 4.3 µM (MTT).
